Rpn11 inh = Rpn11 (PSMD14) deubiquitinase inhibitors, primary screen, biochemical, fluorescence polarization, uHTS; 26S proteasome non-ATPase regulatory subunit 14 (Homo sapiens), O00487; human 26S proteasome, Ub4-pepOG fluorescence polarization; 20S core pre-blocked with epoxomicin; inhibition, % at 20 µM; actives 0.59% (n = 360,000); AID 588493, 2011;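 active = inhibition at 20 µM, scaled to each plate's controls, above about 33%, limit read from the data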
CSN deneddyl inh = inhibitors of CSN-mediated cullin deneddylation, primary screen, biochemical, fluorescence polarization, uHTS. COP9 signalosome complex subunit 5 (Homo sapiens), Q92905. Purified CSN, SCF-Nedd8-OG deneddylation. inhibition, % at 12.5 µM. actives 0.38% (n = 360,000);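 active = pattern-corrected inhibition above about 35%, with an unprinted fluorescence ratio check between 0.5 and 1.5, limit read from the data, passing the limit was not always enough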;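 also: 0% = enzyme with substrate and 100% = substrate without enzyme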
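Assay system: purified human Csn5 enzyme expressed in HEK293T cells; Input: 0.24 nM Csn5 enzyme, final concentration; Reagent: 10 nM SCFSkp2-Nedd8OG; Compound dosing: 12.5 µM single point; Times: reaction 90 min, room temperature; Technique: fluorescence polarization readout.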
ATG4B inhibitor = ATG4B protease inhibitors, primary screen, biochemical, fluorescence, uHTS; Cysteine protease ATG4B (Homo sapiens), Q9Y4P1; ATG4B cleavage of LC3-PLA2, NBD-HPC fluorescence, 1 h; inhibition, % at 8.33 µM; actives 0.51% (n = 340,000); AID 504462, 2011; in the data active = inhibition above about 40%
TPT1 inhibitor = Candida albicans TPT1 enzyme inhibitors, primary screen, biochemical, fluorescence polarization; AID 1962, 2009; inhibition, % at 5 µM; recombinant caTPT1, FP RNA substrate dephosphorylation; actives 0.81% (n = 300,000);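 active = inhibition above the mean of all tested compounds plus 3 SD, set per screening campaign, cut at about 24% in these data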;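 also: plate controls were DMSO alone for no effect and ferristatin control at 100 nM for full effect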
HNF4A DNA FP = change in binding of human HNF4A to DNA, primary screen, biochemical, fluorescence polarization, FITC-DNA. actives 0.3% (n = 360,000). Hepatocyte nuclear factor 4-alpha (Homo sapiens), P41235. 1 h. AID 1224865, 2016. activity change, % at 10 µM; in the data active = activity change above about 30%, passing the limit was not always enough
Target sequence (P41235 whole entry, looked up): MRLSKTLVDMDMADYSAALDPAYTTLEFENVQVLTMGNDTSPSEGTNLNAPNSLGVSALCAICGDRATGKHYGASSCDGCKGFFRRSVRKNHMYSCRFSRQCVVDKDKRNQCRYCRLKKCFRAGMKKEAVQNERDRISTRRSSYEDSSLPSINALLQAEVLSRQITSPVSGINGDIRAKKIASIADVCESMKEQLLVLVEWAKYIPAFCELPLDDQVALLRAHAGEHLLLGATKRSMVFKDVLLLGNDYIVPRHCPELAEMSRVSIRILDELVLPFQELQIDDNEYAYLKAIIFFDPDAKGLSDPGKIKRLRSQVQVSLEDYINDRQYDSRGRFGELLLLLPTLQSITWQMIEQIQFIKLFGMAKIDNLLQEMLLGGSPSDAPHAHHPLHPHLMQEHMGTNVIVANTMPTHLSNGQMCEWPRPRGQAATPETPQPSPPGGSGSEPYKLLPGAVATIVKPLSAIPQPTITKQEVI
SENP1 FRET inh = human SENP1 catalytic domain inhibitors, primary screen, biochemical, FRET, uHTS | Sentrin-specific protease 1 (Homo sapiens), Q9P0U3 | recombinant SENP1 catalytic domain, CyPet-SUMO1-YPet FRET cleavage | inhibition, % at 10 µM | actives 0.21% (n = 360,000) | AID 624204, 2012;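 active = inhibition at least 30% at 10 µM, raw YFP signal under a set limit, fluorescence ratio 0.5 to 1.5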;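 also: 0% = enzyme with DMSO and 100% = no enzyme wells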
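Assay system: hSENP1 catalytic domain, recombinant. Amount: SENP1 enzyme, 20 pM final. Schedule: 50 min reaction, RT, dark. Technique: FRET, CFP and YFP emission. Control set: no-enzyme wells low, DMSO-plus-enzyme wells high control.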
SENP1 conf = human SENP1 catalytic domain inhibitors, confirmation, biochemical, FRET endpoint, single concentration. shares compounds with SENP1 FRET inh. recombinant SENP1, CyPet-SUMO1-YPet FRET cleavage. inhibition, % at 10 µM. actives 34% (n = 520); in the data active = inhibition mostly above about 35%, no sharp cut-off; inactive = mostly below about 32%;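 also: 0% = enzyme with DMSO and 100% = no enzyme control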
SENP1 kin conf = human SENP1 catalytic domain inhibitors, confirmation, biochemical, kinetic FRET, single concentration | shares compounds with SENP1 FRET inh | inhibition, % at 10 µM | recombinant SENP1, CyPet-SUMO1-YPet FRET kinetic cleavage | actives 26% (n = 520); in the data active = inhibition mostly above about 32%, no sharp cut-off; inactive = mostly below about 29%;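 also: 0% = DMSO with enzyme and 100% = no enzyme substrate only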
The depositor's hits bear a star; · = no result given. A selection: hits, their analogues and other compounds. The true share with any hit is near 2%.

SMILES	Rpn11 inh	CSN deneddyl inh	ATG4B inhibitor	TPT1 inhibitor	HNF4A DNA FP	SENP1 FRET inh	SENP1 conf	SENP1 kin conf
CC(=O)Nc1sc(C)c(C)c1C(=O)OCC(=O)N(CC(C)C)c1c(N)n(Cc2ccccc2)c(=O)[nH]c1=O	-1	1	0	0	3	-1	·	·
COc1ccc(-n2cc(CNCc3cccnc3)c(-c3cccc(F)c3)n2)cc1	6	-2	-2	0	3	0	·	·
CC(=O)OC1CCC2C3CCc4cc(OP(=O)(N5CC5)N5CC5)ccc4C3CCC12C (stereo not given)	2	0	·	·	3	4	·	·
O=C1C2=C(SCCS2)C(=O)N1CCCO	-30	-2	-2	-25	0	54*	48*	29
CC1CCCCN1C(=O)Cn1nnc(-c2cccnc2)n1 (stereo not given)	-47	-13	-5	-23	-15	30*	34	23
CC(O)(c1cccnc1)c1nc(-c2cc(F)cc(F)c2)cs1 (stereo not given)	-1	3	·	·	2	2	·	·
C[C@@H]1O[C@@H](OC[C@H]2O[C@@H](Oc3cc(O)c4c(=O)cc(-c5ccc(O)c(O)c5)oc4c3)[C@H](O)[C@@H](O)[C@@H]2O)[C@H](O)[C@H](O)[C@H]1O	-5	-1	-6	·	1	43*	57*	42*
C=CCOc1c(Br)cc(/C=C2\SC(=Nc3ccccc3)NC2=O)cc1OC	21	6	-2	·	3	42*	25	20
CCCN(CC(=O)Nc1ccccc1C)C(=O)CCN1C(=O)c2cccc([N+](=O)[O-])c2C1=O	-9	3	-2	-3	-4	38*	19	20
O=C(NC[C@@H]1CCCO1)c1cccc2c1C(=O)c1ccc(N3CCOCC3)cc1S2(=O)=O	39	11	-4	·	21	76*	64*	41*
COC(=O)C1CC(O)CN1C(=O)Nc1ccccc1 (stereo not given)	1	-2	2	1	2	30*	11	5
CCOC(=O)[C@@H]1[C@H]2COc3cc(OC)ccc3[C@H]2N2C(=O)N(c3ccc(C)cc3)C(=O)[C@]12C	1	0	-6	·	1	2	·	·
O=C(N/N=C/c1cc(Br)ccc1O)c1ccncc1	36	9	-7	12	8	-31	·	·
CCOC(=O)c1sc2nc(C)nc(NCc3ccc(F)cc3)c2c1C	21	-1	4	10	4	36*	-19	18
COc1cc(SC#N)ccc1N=Cc1c(C)[nH]n(-c2ccc(C)cc2C)c1=O	14	8	-26	17	3	67*	38*	34*
CCOC(=O)c1c(=O)n(O)c2ccc(C)cc2[n+]1[O-]	-8	0	1	-5	-3	47*	10	9
O=C(CC1CCCC1)N1CCN(S(=O)(=O)c2ccccc2)CC1	-141	2	-3	·	0	-1	·	·
O=C1C2=C(SCCS2)C(=O)N1c1ccccc1	-2	-2	5	-3	2	36*	21	29
COc1ccccc1NC(=O)c1cc2n(n1)C(C(F)(F)F)CC(c1ccc3c(c1)OCO3)N2 (stereo not given)	2	1	-3	3	1	38*	31	23
Cc1cccc(C(=O)NN2C(=O)C3C(c4ccccc4)C=CC(c4ccccc4)C3C2=O)c1 (stereo not given)	4	-2	-4	-4	-2	64*	13	7
COc1ccc(C(=O)/C=C/Nc2c(C)n(C)n(-c3ccccc3)c2=O)cc1OC	-2	6	-6	-2	4	31*	-1	4
Cc1nc(SCc2nc3ccc(C(F)(F)F)cc3[nH]2)c2oc3ccccc3c2n1	16	6	-14	·	1	-31	·	·
COc1cccc(NC(=O)CSCc2nc3sc(C)c(C)c3c(=O)[nH]2)c1	4	1	·	·	5	2	·	·
O=C1C=C(Nc2ccc(Cl)cc2)C(=O)N1c1ccc(Cl)cc1	-3	5	7	-7	-5	34*	38*	37*
Nc1c(C(=O)OCC(=O)Nc2cccc([N+](=O)[O-])c2)[nH]c(=O)[nH]c1=O	-23	-1	-11	·	-11	-11	·	·
SMILES	Rpn11 inh	CSN deneddyl inh	ATG4B inhibitor	TPT1 inhibitor	HNF4A DNA FP	SENP1 FRET inh	SENP1 conf	SENP1 kin conf
CN(C)CCNc1cccc2sc3ccc(O)cc3c(=O)c12	38	15	·	·	27	49*	57*	26
O=[N+]([O-])c1cc(-c2cccnc2)n[nH]1	-6	-1	-1	·	1	1	·	·
O=C(Nc1ccccc1N1CCOCC1)c1cccc2c(Br)cccc12	-3	-3	10	-1	0	0	·	·
O=C1CCC[C@@H]2C[C@@]3(C[C@@H]4CCN1[C@H]24)Nc1cc([N+](=O)[O-])ccc1NC3=NC1CCCCC1	21	4	-3	·	6	70*	32	23
COc1ccc(N(Cc2ccccc2)S(=O)(=O)c2cccc(C(=O)NCC3CCCO3)c2)cc1 (stereo not given)	0	2	-3	·	1	0	·	·
Cc1cccc(N2CC(C)Cn3c2nc2c3c(=O)[nH]c(=O)n2C)c1 (stereo not given)	-12	0	8	3	1	2	·	·
Cc1cc(C)c(C(=O)c2cccs2)c(C)c1	-2	1	-3	·	3	-1	·	·
CCOc1cc(Br)cc(/C=C2\SC(=Nc3ccccc3)NC2=O)c1O	10	4	11	3	3	35*	69*	45*
CCC1Sc2ccc(S(=O)(=O)CCC(=O)Nc3c(Cl)cc(OC)cc3OC)cc2NC1=O (stereo not given)	-5	2	-11	0	-17	3	·	·

Screening results (PubChem)
